Columns and labels:
[1] = tested on: BCL-XL / BCL-2 ternary complexes with DT2216 and VHL; settings: live cells, nanoBRET assay; cited from earlier work
[2] = tested on: MOLT-4 T-ALL cells; assay: MOLT-4 cell viability assay; assay type: cell-based, human
[3] = biological target: BCL-XL (Homo sapiens, UniProt Q07817); assay: Western blot of BCL-XL protein levels in MOLT-4 cells; assay type: cell-based
Outline: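 MOLT-4 cells were treated for 16 h with test compound (100 nM for VHL-based, 50 nM for CRBN-based, or a concentration series for DC50). Other runs used 100 nM over a time course, or 16 h exposure followed by washout into drug-free medium. Some cells were pretreated 2 h with 10 μM pomalidomide or 1 μM MG-132. Immunoblot bands were normalized to β-actin and expressed as % remaining versus vehicle.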

[4] = tested on: human platelets; assay: Human platelet viability assay; assay type: cell-based; settings: Homo sapiens, Platelet, 48 h, read-out: IC50 48 h treatment Platelets
Outline: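 Platelets were separated from purchased platelet-rich plasma in acid citrate buffer with 1 μM PGE1 and 0.2 units/mL apyrase (final). Cells were centrifuged and adjusted to 2 × 10⁸/mL in HEPES Tyrode's buffer with 10% FBS, 1 μM PGE1 and 0.2 units/mL apyrase. They were treated for 48 h, with or without a 10 μM pomalidomide block, and read by MTS. IC50 values were curve-fitted. The ratio divides platelet IC50 by 48 h MOLT-4 MTS IC50.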

[5] = tested on: PARP and caspase-3 cleavage; assay: Western blot of cleaved-PARP and cleaved-caspase-3 in MOLT-4 cells; assay type: cell-based, human; settings: MOLT-4, 16 h, indicated concentrations
Outline: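 MOLT-4 cells were exposed to a range of test compound concentrations for 16 h. Cleaved PARP and cleaved caspase-3 were detected by immunoblot. Equal protein was run on 4–20% Tris-glycine gels and transferred to PVDF. Membranes were blocked in 5% milk/TBS-Tween, given primary antibody overnight at 4 °C, then HRP secondary and ECL. β-actin served as loading control.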

[6] = tested on: H146 small cell lung cancer cell line; assay: H146 cell viability assay; assay type: cell-based; settings: Homo sapiens, NCI-H146, 48 h, read-out: IC50 48 h treatment H146
Outline: (§1)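 NCI-H146 small-cell lung cancer and RS4;11 B-ALL cells maintained in RPMI 1640 plus 10% FBS and 1% penicillin-streptomycin. Cells seeded at 5×10⁴ to 1×10⁵ per well and treated with test compound for 48 h. Viability measured by tetrazolium-based MTS assay, with IC50 calculated from the viability data.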

[7] = tested on: RS4;11 B-cell ALL cell line; assay: RS4; assay type: cell-based; settings: Homo sapiens, RS4-11, 48 h, read-out: IC50 48 h treatment RS4;11
Outline: as §1

Sequence of BCL-XL (Q07817 whole entry): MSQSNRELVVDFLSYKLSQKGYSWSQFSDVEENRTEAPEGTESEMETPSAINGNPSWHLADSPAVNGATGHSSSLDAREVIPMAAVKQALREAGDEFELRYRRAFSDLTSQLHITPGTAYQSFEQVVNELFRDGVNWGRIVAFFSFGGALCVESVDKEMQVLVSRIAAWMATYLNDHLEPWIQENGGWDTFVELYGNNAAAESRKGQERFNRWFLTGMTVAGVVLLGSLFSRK

Row | effects on BCL-XL protein levels after drug washout ([3]; MOLT-4, 100 nM for 16 h then washout) | BCL-XL degradation after pretreatment with MG-132 or pomalidomide ([3]; MOLT-4, 1 μM MG-132 or 10 μM pomalidomide pretreatment for 2 h) | IC50 [6] [µM] | IC50 ([2]; Homo sapiens, MOLT-4, 48 h, read-out: IC50, reduction of MOLT-4 cell viability) [µM] | IC50 [7] [µM] | Structure (SMILES) | formation of stable ternary complexes with VHL [1] | times more potent than ABT-263 in reducing MOLT-4 cell viability ([2]; MOLT-4, versus ABT-263) [times] | BCL-XL degradation at indicated concentrations ([3]; MOLT-4, 16 h, Western blot (Figure 5A, 5F)) | IC50 [4] [µM] | PARP and caspase-3 cleavage [5]
1 |  |  |  |  |  | Cc1ncsc1-c1ccc([C@H](C)NC(=O)[C@@H]2C[C@@H](O)CN2C(=O)[C@@H](NC(=O)CCCCCC(=O)N2CCN(CC[C@H](CSc3ccccc3)Nc3ccc(S(=O)(=O)NC(=O)c4ccc(N5CCN(CC6=C(c7ccc(Cl)cc7)CCC(C)(C)C6)CC5)cc4)cc3S(=O)(=O)C(F)(F)F)CC2)C(C)(C)C)cc1 [Compound 1e, (2S,4R)-1-((S)-2-(7-(4-((R)-3-((4-(N-(4-(4-((4’-Chloro-4,4-dimethyl-3,4,5,6-tetrahydro-[1,1’-biphenyl]-2-yl)methyl)piperazin-1-yl)benzoyl)sulfamoyl)-2-((trifluoromethyl)sulfonyl)phenyl)amino)-4-(phenylthio)butyl)piperazin-1-yl)-7-oxoheptanamido)-3,3-dimethylbutanoyl)-4-hydroxy-N-((S)-1-(4-(4-methylthiazol-5-yl)phenyl)ethyl)pyrrolidine-2-carboxamide] | BCL-XL, but not BCL-2, can form stable ternary complexes | 3 |  |  | 
2 | long-lasting and also reversible | can be abrogated | 0.0253 | 0.0101 | 0.0418 | CN(CCOCCOCCOCCNc1cccc2c1C(=O)N(C1CCC(=O)NC1=O)C2=O)CC[C@H](CSc1ccccc1)Nc1ccc(S(=O)(=O)NC(=O)c2ccc(N3CCN(CC4=C(c5ccc(Cl)cc5)CCC(C)(C)C4)CC3)cc2)cc1S(=O)(=O)C(F)(F)F (stereo partly drawn) [Compound 17b, 4-(4-((4’-Chloro-4,4-dimethyl-3,4,5,6-tetrahydro-[1,1’-biphenyl]-2-yl)methyl)piperazin-1-yl)-N-((4-(((15R)-1-((2-(2,6-dioxopiperidin-3-yl)-1,3-dioxoisoindolin-4-yl)amino)-12-methyl-16-(phenylthio)-3,6,9-trioxa-12-azahexadecan-15-yl)amino)-3-((trifluoromethyl)sulfonyl)phenyl)sulfonyl)benzamide] |  |  | dose-dependently induced BCL-XL degradation | 1.22 | dose-dependently increased

From article PMC7433031 (European journal of medicinal chemistry, 2020)
